Screens (PubChem)
Most compounds without a hit are left out; they make up all but 2.7% or so of the library.
TCR CD3 inh = inhibitors of human TCR-CD3 interaction, primary screen, biochemical, fluorescence, TAMRA-labeled TCR probe. inhibition, % at 9.4 µM. AID 651800, 2012. actives 0.37% (n = 360,000); in the data active = inhibition above about 19%;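 note: recombinant mutant TCR 2C K166C tagged with TAMRA read by polarization; 0% = receptor in buffer alone and 100% = receptor with positive control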
SIAE primary = human SIAE inhibitors, primary screen, biochemical, fluorescence polarization, FP-Rh probe, 1536-well HTS | Sialate O-acetylesterase (Homo sapiens), Q9HAT2 | SIAE FP-Rh probe binding | inhibition, % at 9.66 µM | actives 0.69% (n = 370,000);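 active = inhibition above a cutoff: mean of compounds within the control limits plus 3 SD of those, cut at about 17% in these data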;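 note: 0% = plate median of compound wells and 100% = probe without SIAE protein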
Target sequence (Q9HAT2 whole entry, looked up): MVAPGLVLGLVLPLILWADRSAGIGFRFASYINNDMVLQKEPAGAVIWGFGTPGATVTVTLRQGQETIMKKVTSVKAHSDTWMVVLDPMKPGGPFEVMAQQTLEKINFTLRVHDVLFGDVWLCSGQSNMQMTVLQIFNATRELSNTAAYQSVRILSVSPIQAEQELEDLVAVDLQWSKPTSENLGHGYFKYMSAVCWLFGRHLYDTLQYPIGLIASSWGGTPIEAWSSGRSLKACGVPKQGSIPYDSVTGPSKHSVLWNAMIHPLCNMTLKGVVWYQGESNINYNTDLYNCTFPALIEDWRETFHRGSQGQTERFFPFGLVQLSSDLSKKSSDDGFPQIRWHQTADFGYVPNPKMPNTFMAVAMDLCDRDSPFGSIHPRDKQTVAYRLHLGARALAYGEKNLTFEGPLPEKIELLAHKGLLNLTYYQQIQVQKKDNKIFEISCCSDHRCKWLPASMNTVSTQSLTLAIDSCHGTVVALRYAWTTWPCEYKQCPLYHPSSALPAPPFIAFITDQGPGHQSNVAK
HTRA1 inhibitor = HTRA1 serine protease inhibitors, primary screen, biochemical, fluorescence polarization, HTS | AID 504803, 2011 | recombinant HTRA1, FP-rhodamine activity-based probe | Q92743 | inhibition, % at 5.96 µM | actives 0.5% (n = 340,000); in the data active = inhibition above about 36%;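 note: 0% = enzyme with DMSO and 100% = wells lacking enzyme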
ABHD4 inh = ABHD4 inhibitors, primary screen, biochemical, fluorescence polarization, mouse; (Lyso)-N-acylphosphatidylethanolamine lipase (Mus musculus), Q8VD66; purified mABHD4, FP-Rh probe fluorescence polarization; inhibition, % at 8.92 µM; actives 0.54% (n = 370,000); AID 720543, 2013;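 active = inhibition exceeding the mean over every tested compound plus 3 SD, cut at about 30% in these data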;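 note: 0% = plate median of compound wells and 100% = S159A mutant with DMSO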
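Doses – 8.92 µM, single dose · Material – wild-type mouse ABHD4 protein · Replication – single well per compound (singlicate) · Measure – percent inhibition of probe binding, normalized to plate controls · Schedule – 45 min compound pre-incubation plus 60 min probe step, 25 °C · Detection – fluorescence polarization with parallel and perpendicular emission, 525/598 nm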
PRMT1 inh = PRMT1 methyltransferase inhibitors, primary screen, biochemical, fluorescence polarization | inhibition, % at 2.79 µM | Protein arginine N-methyltransferase 1 (Homo sapiens), Q99873 | AID 652257, 2013 | actives 1.3% (n = 370,000) | recombinant PRMT1, activity-based probe fluorescence polarization;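 active = inhibition above about 21% made by adding two undisclosed values, limit read from the data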
mABHD4 conf = ABHD4 inhibitors, retest, confirmation, biochemical, fluorescence polarization, mouse; shares compounds with ABHD4 inh; purified mABHD4, FP-Rh probe fluorescence polarization; AID 720658, 2013; inhibition, % at 8.92 µM; actives 55% (n = 1,800);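 active = mean inhibition across replicates above the hit cutoff set in the primary screen, cut at about 30% in these data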;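 note: 0% = wild-type ABHD4 with DMSO and 100% = catalytically dead S159A mutant with DMSO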
SIAE inh conf = human SIAE inhibitors, retest, confirmation, biochemical, fluorescence polarization, FP-Rh probe, triplicate. shares compounds with SIAE primary. SIAE FP-Rh activity-based probe. inhibition, % at 9.66 µM. actives 13% (n = 2,300). AID 1117263, 2014;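 active = mean inhibition of the replicates above the hit cutoff set in the primary screen, cut at about 17% in these data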;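 note: 0% = SIAE with DMSO and probe and 100% = probe without SIAE; inhibitors lower polarization as more probe stays unbound to SIAE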
* marks the source's active call; other numbers are inactive results.

Results for CN(C=O)CP(=O)(O)CN(C)C=O ?
TCR CD3 inh: 9; SIAE primary: -13; HTRA1 inhibitor: 1; ABHD4 inh: -2; PRMT1 inh: -1

What do the screens show for `CCCCCCCSc1cc(OC)c(CCN(C)C)cc1OC`?
TCR CD3 inh: 9; SIAE primary: 7; HTRA1 inhibitor: 21; ABHD4 inh: 32*; PRMT1 inh: -3; mABHD4 conf: 35*

How did O=C1NC(=O)N(c2ccccc2)C(=O)/C1=C/C=C/c1ccco1 do in these assays?
TCR CD3 inh: -3; SIAE primary: -9; HTRA1 inhibitor: 2; ABHD4 inh: 2; PRMT1 inh: 15

Results for c1ccc(N2[C@@H]3CC[C@H]2c2ccccc2C3)cc1 ?
TCR CD3 inh: -2; SIAE primary: -4; HTRA1 inhibitor: 4; ABHD4 inh: -8; PRMT1 inh: -4

Results for O=P(Oc1ccccc1)(Oc1ccccc1)C(O)c1ccc(Cl)cc1 (stereo not given) ?
TCR CD3 inh: 3; SIAE primary: 1; HTRA1 inhibitor: -8; ABHD4 inh: 32*; PRMT1 inh: 4; mABHD4 conf: 16

Results for Cc1ccsc1C(=O)C1CCCN(Cc2cc(C(C)C)n[nH]2)C1 (stereo not given) ?
TCR CD3 inh: 2; SIAE primary: -4; HTRA1 inhibitor: 3; ABHD4 inh: 6; PRMT1 inh: -2

How did COc1cc(O)c(C(=O)O)c(-c2cc(O)c(O)cc2C)c1 do in these assays?
TCR CD3 inh: 11; SIAE primary: 13; HTRA1 inhibitor: 21; ABHD4 inh: 37*; PRMT1 inh: 67*; mABHD4 conf: 33*

How did CCCCn1c(O)c(/C=N/N2CCOCC2)c(=O)[nH]c1=S do in these assays?
TCR CD3 inh: 4; SIAE primary: 19*; HTRA1 inhibitor: -3; ABHD4 inh: -1; PRMT1 inh: 0; SIAE inh conf: 2

What do the screens show for `COCOC1CCC2C3CCC4=CC(=O)CCC4=C3C=CC12C` (stereo not given)?
TCR CD3 inh: 5; SIAE primary: 5; HTRA1 inhibitor: 10; ABHD4 inh: 26; PRMT1 inh: 4

What do the screens show for `O=P(Nc1ccccc1)(Nc1ccccc1)Oc1ccccc1`?
TCR CD3 inh: 7; SIAE primary: -2; HTRA1 inhibitor: -9; ABHD4 inh: -1; PRMT1 inh: -1

What do the screens show for `CCCCCSc1cc(OC)c(CCN)cc1OC`?
TCR CD3 inh: 6; SIAE primary: 19*; HTRA1 inhibitor: 6; ABHD4 inh: 11; PRMT1 inh: 2; SIAE inh conf: 2

What do the screens show for `Cc1cccc(-c2nc3ccc(C(=O)N4CCC5(CC4)OCCO5)cc3nc2-c2cccc(C)c2)c1`?
TCR CD3 inh: 2; SIAE primary: -7; HTRA1 inhibitor: -35; ABHD4 inh: 32*; PRMT1 inh: -4; mABHD4 conf: 48*

What do the screens show for `CCCCCCCCn1sccc1=O`?
TCR CD3 inh: 3; SIAE primary: 1; HTRA1 inhibitor: -1; ABHD4 inh: 4; PRMT1 inh: 18

How did Cc1c2cnn(CC(=O)N3CCC4(CC3)OCCO4)c(=O)c2c(C)n1Cc1ccccc1Cl do in these assays?
TCR CD3 inh: 3; SIAE primary: -3; HTRA1 inhibitor: 0; ABHD4 inh: 6; PRMT1 inh: -2

How did O=[N+]([O-])c1cc(O)c(O)c([N+](=O)[O-])c1 do in these assays?
TCR CD3 inh: 9; SIAE primary: 6; HTRA1 inhibitor: 35; ABHD4 inh: 74*; PRMT1 inh: 32*; mABHD4 conf: 50*

How did N#CC[N+]1(CCCNP2(=O)C=C(c3ccccc3)OC(c3ccccc3)=C2)CCOCC1 do in these assays?
TCR CD3 inh: 0; SIAE primary: 18*; HTRA1 inhibitor: 3; ABHD4 inh: -1; PRMT1 inh: -2; SIAE inh conf: -4

Results for Cc1ccccc1-[n+]1c(-c2ccccc2)cc(-c2ccccc2)cc1-c1ccccc1 ?
TCR CD3 inh: 6; SIAE primary: -5; HTRA1 inhibitor: -4; ABHD4 inh: 6; PRMT1 inh: 1

What do the screens show for `O=C(N/N=C/c1c(O)n(C2CC2)c(=S)[nH]c1=O)c1ccccc1O`?
TCR CD3 inh: 11; SIAE primary: -22; HTRA1 inhibitor: 4; ABHD4 inh: 35*; PRMT1 inh: 1; mABHD4 conf: 25

How did CC(=O)N1CC(=O)Nc2ccc(Br)cc2C1c1ccc(F)cc1 (stereo not given) do in these assays?
TCR CD3 inh: -1; SIAE primary: 6; HTRA1 inhibitor: 1; ABHD4 inh: 0; PRMT1 inh: -1

What do the screens show for `Cc1ccc(-n2c(=S)[nH]c3ccc(C)cc3c2=O)cc1`?
TCR CD3 inh: -6; SIAE primary: -4; HTRA1 inhibitor: -2; ABHD4 inh: 46*; PRMT1 inh: -2; mABHD4 conf: 33*

How did O=C(N/N=C/c1c(O)n(Cc2ccc(F)cc2)c(=O)[nH]c1=O)c1ccccc1 do in these assays?
TCR CD3 inh: 11; SIAE primary: -3; HTRA1 inhibitor: 10; ABHD4 inh: 10; PRMT1 inh: 2

How did CS(=O)(=O)CCN1CC2CCCC(C2)C1 do in these assays?
TCR CD3 inh: 6; SIAE primary: 3; HTRA1 inhibitor: -1; ABHD4 inh: 1; PRMT1 inh: -4

What do the screens show for `OC12Oc3ccccc3C=C1N1CCC2CC1` (stereo not given)?
TCR CD3 inh: 4; SIAE primary: 1; HTRA1 inhibitor: 1; ABHD4 inh: 4; PRMT1 inh: 0

How did O=C1CC(c2cccnc2)=NN1c1ccccc1 do in these assays?
TCR CD3 inh: 7; SIAE primary: 28*; HTRA1 inhibitor: 4; ABHD4 inh: 4; PRMT1 inh: 1; SIAE inh conf: -7

How did C/C(=N\NC(=O)c1ccccc1O)c1c(O)n(C2CCCCC2)c(=O)[nH]c1=O do in these assays?
TCR CD3 inh: 15; SIAE primary: -6; HTRA1 inhibitor: 17; ABHD4 inh: 37*; PRMT1 inh: 11; mABHD4 conf: 44*

Results for COc1cc(/C=C/c2nc3ccccc3c(=O)n2-c2ccc(O)cc2)ccc1O ?
TCR CD3 inh: 3; SIAE primary: 8; HTRA1 inhibitor: 0; ABHD4 inh: 39*; PRMT1 inh: 0; mABHD4 conf: 45*

How did Cn1c(=O)c2c(nc(N/N=C/c3c(O)n(C4CCCCC4)c(=S)[nH]c3=O)n2C)n(C)c1=O do in these assays?
TCR CD3 inh: 8; SIAE primary: 7; HTRA1 inhibitor: 8; ABHD4 inh: 21; PRMT1 inh: 5
